Usually IC50 stands for the point on the concentration scale where inhibition reaches its midpoint. By EC50 is commonly meant the concentration needed to bring the measured effect to its halfway point.

In experiment [1] the target is Metabotropic glutamate receptor 5 (Rattus norvegicus) (UniProt P31424). The experiment in a line: Negative allosteric modulation of rat mGlu5 receptor assessed as calcium mobilization by cell based fluorescence assay. Format: functional. Background: A change in cytosolic calcium serves as a functional read-out for many receptors and channels.
Sequence of Metabotropic glutamate receptor 5 (Rattus norvegicus) (P31424 21-1203 limits assumed): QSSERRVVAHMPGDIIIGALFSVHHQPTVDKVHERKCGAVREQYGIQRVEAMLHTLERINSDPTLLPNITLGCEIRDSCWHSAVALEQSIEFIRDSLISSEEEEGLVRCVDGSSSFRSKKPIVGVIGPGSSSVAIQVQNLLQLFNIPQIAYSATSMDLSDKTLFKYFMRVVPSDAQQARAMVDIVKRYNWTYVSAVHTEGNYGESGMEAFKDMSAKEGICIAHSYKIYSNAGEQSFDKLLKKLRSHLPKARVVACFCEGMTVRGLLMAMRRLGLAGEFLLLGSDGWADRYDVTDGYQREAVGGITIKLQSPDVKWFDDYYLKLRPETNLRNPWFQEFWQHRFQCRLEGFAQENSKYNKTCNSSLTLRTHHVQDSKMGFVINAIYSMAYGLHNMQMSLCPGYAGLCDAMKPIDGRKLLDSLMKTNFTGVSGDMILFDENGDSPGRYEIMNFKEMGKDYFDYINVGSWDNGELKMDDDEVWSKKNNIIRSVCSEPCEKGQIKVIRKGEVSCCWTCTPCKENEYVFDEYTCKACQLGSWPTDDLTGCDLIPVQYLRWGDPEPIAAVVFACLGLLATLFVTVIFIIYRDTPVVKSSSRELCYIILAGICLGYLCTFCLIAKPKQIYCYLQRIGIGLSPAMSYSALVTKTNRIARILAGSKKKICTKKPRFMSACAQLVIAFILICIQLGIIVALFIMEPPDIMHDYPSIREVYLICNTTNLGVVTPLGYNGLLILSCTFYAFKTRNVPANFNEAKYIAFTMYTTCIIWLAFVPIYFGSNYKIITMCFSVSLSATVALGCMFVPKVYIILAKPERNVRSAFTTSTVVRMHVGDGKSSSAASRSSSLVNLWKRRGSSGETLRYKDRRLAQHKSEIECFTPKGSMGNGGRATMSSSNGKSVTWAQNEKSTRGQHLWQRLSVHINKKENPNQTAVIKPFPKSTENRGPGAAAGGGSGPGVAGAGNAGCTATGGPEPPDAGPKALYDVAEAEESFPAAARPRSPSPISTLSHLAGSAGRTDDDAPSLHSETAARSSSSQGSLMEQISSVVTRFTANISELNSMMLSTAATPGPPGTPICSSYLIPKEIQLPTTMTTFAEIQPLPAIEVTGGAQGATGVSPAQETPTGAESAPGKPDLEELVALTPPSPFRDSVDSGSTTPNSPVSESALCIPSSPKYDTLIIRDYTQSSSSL
For experiment [2], the target named is Metabotropic glutamate receptor 3 (Rattus norvegicus, UniProt P31422). The experiment in a line: Negative allosteric modulation of rat mGlu3 receptor assessed as calcium mobilization by cell based fluorescence assay. Format: functional. The procedure, abridged: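 Cell line stably expressing rat mGlu3 with the promiscuous G-protein Gα15. Calcium mobilization with fluorescence read-out, inhibition of the glutamate response. Full concentration-response curves, top concentration 30 μM. % Glu Max is the response with 30 μM test compound as a percentage of the maximal response to 100 μM glutamate. Values averaged over n-3.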
Sequence of Metabotropic glutamate receptor 3 (P31422 whole entry): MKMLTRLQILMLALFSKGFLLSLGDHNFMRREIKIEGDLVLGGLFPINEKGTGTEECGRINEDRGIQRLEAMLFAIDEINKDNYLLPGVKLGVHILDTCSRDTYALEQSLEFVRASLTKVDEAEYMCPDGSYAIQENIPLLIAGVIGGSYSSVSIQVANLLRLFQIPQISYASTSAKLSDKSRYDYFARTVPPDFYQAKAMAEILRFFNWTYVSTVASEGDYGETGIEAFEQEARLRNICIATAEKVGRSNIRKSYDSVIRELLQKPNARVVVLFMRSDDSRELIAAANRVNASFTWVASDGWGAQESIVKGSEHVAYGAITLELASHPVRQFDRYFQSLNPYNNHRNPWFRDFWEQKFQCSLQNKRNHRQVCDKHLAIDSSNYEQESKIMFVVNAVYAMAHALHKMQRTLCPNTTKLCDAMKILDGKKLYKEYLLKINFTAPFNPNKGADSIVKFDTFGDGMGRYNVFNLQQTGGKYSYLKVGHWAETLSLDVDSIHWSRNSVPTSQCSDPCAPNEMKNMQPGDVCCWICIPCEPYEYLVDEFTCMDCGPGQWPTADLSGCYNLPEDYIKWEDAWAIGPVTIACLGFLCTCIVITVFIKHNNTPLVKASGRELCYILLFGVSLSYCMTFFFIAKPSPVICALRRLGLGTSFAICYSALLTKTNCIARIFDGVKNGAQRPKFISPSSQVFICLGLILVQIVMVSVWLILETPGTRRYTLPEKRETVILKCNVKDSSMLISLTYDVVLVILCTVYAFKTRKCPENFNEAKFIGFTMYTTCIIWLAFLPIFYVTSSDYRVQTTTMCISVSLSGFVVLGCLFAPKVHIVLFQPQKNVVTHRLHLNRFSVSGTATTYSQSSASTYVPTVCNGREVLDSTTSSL

In experiment [3] the target is Metabotropic glutamate receptor 3 (Rattus norvegicus) (UniProt P31422). The experiment in a line: Negative allosteric modulation of rat mGlu3 receptor assessed as amplitude response at 30 uM relative to glutamate. The procedure, abridged:
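Calcium mobilization in cell line stably expressing rat mGlu3 with promiscuous Gα15; fluorescence read-out; amplitude of glutamate response with 30 μM test compound expressed as percentage of maximal response (100 μM glutamate); average of n = 3.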

Experiment [4] deals with Metabotropic glutamate receptor 5 (Rattus norvegicus, UniProt P31424). The experiment in a line: Modulation of rat mGlu5 receptor assessed as calcium mobilization by cell based fluorescence assay. Type of experiment: functional. The procedure, abridged: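 Calcium mobilization assay with fluorescence read-out in cells expressing mGlu5; full concentration-response curves; % Glu Max is the amplitude of response with 30 μM test compound as a percentage of the maximal response to 100 μM glutamate; values averaged over n-3.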
Sequence of Metabotropic glutamate receptor 5 (P31424 whole entry): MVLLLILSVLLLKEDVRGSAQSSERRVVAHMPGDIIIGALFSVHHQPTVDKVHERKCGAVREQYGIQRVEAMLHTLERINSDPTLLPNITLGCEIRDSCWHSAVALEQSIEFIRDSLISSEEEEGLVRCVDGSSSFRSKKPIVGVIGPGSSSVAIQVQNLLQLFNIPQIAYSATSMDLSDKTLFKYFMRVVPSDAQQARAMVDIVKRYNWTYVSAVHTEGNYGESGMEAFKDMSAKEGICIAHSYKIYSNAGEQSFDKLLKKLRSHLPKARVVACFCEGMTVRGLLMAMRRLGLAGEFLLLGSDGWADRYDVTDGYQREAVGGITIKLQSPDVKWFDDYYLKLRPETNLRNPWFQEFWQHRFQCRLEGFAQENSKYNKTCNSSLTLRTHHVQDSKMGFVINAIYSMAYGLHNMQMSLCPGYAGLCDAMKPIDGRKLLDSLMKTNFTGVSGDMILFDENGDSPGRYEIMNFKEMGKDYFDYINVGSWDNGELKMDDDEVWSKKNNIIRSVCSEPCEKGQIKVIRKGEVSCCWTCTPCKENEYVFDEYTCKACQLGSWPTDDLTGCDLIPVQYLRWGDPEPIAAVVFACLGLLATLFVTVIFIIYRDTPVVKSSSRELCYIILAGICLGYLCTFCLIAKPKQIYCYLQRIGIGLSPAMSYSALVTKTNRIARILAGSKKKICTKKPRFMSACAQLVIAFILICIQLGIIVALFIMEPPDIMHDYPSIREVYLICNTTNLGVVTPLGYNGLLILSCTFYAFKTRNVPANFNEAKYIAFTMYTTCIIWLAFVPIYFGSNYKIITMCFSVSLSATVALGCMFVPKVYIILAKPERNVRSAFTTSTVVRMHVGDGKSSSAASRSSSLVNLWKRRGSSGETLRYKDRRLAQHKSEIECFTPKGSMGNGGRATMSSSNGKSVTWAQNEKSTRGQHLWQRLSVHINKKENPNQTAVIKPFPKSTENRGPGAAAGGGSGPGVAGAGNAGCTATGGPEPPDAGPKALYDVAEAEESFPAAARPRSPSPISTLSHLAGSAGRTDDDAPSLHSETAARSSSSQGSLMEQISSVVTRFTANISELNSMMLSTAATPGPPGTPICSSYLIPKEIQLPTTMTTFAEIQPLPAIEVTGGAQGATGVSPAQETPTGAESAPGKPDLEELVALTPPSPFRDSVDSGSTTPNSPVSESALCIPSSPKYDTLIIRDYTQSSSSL

The target of experiment [5] is Metabotropic glutamate receptor 5 (Rattus norvegicus) (UniProt P31424). Nature of the experiment: Modulation of rat mGlu5 receptor assessed as assessed as calcium mobilization at 30 uM by cell based fluorescence assay. Format: functional.
Experiment [6] shares this target. The experiment in a line: Positive allosteric modulation of rat mGlu5 receptor assessed as calcium mobilization by cell based fluorescence assay. Type of experiment: functional.

The source made the active and inactive calls. No cut-off for these calls is given here.

Sequence of Metabotropic glutamate receptor 3 (Rattus norvegicus) (P31422 23-879 limits assumed): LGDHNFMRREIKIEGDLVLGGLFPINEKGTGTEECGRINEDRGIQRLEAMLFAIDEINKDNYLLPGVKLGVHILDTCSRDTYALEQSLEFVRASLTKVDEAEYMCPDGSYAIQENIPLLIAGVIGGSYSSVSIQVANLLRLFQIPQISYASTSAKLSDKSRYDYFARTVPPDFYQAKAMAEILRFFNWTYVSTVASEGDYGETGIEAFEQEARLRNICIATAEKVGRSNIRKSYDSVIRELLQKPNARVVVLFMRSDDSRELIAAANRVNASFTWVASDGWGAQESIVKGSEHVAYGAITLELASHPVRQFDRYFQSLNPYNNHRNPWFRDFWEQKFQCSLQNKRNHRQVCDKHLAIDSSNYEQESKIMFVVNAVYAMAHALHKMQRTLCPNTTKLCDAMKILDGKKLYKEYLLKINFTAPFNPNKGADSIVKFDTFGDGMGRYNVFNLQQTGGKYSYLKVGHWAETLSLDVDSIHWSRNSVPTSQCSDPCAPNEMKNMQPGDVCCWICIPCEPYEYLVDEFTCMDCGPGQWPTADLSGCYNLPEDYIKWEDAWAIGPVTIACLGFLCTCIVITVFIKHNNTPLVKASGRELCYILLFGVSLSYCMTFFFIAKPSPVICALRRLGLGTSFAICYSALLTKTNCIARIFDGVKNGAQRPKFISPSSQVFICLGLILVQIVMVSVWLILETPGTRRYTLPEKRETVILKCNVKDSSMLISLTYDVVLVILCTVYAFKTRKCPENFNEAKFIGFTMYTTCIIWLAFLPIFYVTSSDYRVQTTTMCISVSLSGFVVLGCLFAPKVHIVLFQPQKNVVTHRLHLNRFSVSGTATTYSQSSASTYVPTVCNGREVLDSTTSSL

For the compound `COc1ccccc1N1C[C@@H](C)n2nc(COc3ccc(F)cn3)cc2C1=O`, the outcome in experiment [1] was Active. In addition, the concentration for half-maximal inhibition (IC50) in experiment [2] is 339 nM. The values for the Activity in experiment [3] and in experiment [5] were 1.49% and 3.28%, respectively. In addition, the 50% effective concentration (EC50) in experiment [4] stood at 301 nM.

Turning to `Cc1ccc(N2C[C@@H](C)n3nc(COc4ccc(F)cn4)cc3C2=O)cc1`, the outcome in experiment [1] was Active. Also, the IC50 in experiment [2] amounted to 269 nM. For the same compound, the Activity came to 1.04% in experiment [3] and 54.8% in experiment [5]. Also, the EC50 in experiment [4] was more than 10000 nM.

For the compound `COc1ccccc1N1C[C@@H](C)n2nc(COc3ccc(Cl)cn3)cc2C1=O`, in experiment [1], the outcome was Active. Also, in experiment [2], the IC50 was determined as 690 nM. Moreover, the Activity in experiment [3] came to 1.29%; in experiment [5], 58.5%. Moreover, in experiment [4], the EC50 was more than 10000 nM.

For `COc1ccnc(OCc2cc3n(n2)[C@H](C)CN(c2ccc(F)cc2)C3=O)c1`, in experiment [1], the outcome was Active. Besides, the IC50 in experiment [2] is 3690 nM. The Activity is -0.18% in experiment [3] and 54.7% in experiment [5]. In addition, the 50% effective concentration (EC50) in experiment [4] is more than 10000 nM.

`C[C@@H]1CN(c2ccc(F)cc2)C(=O)c2cc(COc3cc(C(F)(F)F)ccn3)nn21`: in experiment [1], the result was Active. For the same compound, in experiment [2], the IC50 was 1670 nM. For the same compound, the Activity in experiment [3] turned out to be 1.62%; in experiment [5], 12.9%. Besides, the EC50 in experiment [4] was more than 10000 nM.

Regarding `Cc1cccc(OCc2cc3n(n2)[C@H](C)CN(c2ccc(F)cc2)C3=O)n1`, in experiment [1], the outcome was Active. For the same compound, the IC50 in experiment [2] turned out to be 2370 nM. Besides, the Activity in experiment [3] amounted to 1.12%; in experiment [5], 2.47%. Moreover, the EC50 in experiment [4] was determined as 2250 nM.

On to `Cc1ccnc(OCc2cc3n(n2)[C@H](C)CN(c2ccc(F)cc2)C3=O)c1`, for which, in experiment [1], the result was Active. Besides, the IC50 in experiment [2] is 2090 nM. The Activity in experiment [3] was found to be 0.86%; in experiment [5], 46.9%. The EC50 in experiment [4] is more than 10000 nM.

Regarding `COc1cccc(N2C[C@@H](C)n3nc(COc4ccc(Cl)cn4)cc3C2=O)c1`, the outcome in experiment [6] was Active. Further, the 50% inhibitory concentration (IC50) in experiment [2] is 313 nM. The Activity worked out at 2% in experiment [3] and 78% in experiment [5]. Besides, in experiment [4], the EC50 stood at 5070 nM.

Consider `C[C@@H]1CN(c2cccc(F)n2)C(=O)c2cc(COc3ccc(Cl)cn3)nn21`, for which the outcome in experiment [1] was Active. Moreover, the IC50 in experiment [2] is 294 nM. For the same compound, the values for the Activity in experiment [3] and in experiment [5] were 1.75% and 24.8%, respectively. Moreover, the half-maximal effective concentration (EC50) in experiment [4] was more than 10000 nM.

Turning to `C[C@@H]1CN(c2ncccc2F)C(=O)c2cc(COc3ccc(Cl)cn3)nn21`, the result in experiment [6] was Active. Besides, in experiment [2], the IC50 came out at 362 nM. The Activity in experiment [3] turned out to be 1.64%; in experiment [5], 32.4%. In addition, the EC50 in experiment [4] was more than 10000 nM.

As for `C[C@@H]1CN(c2ccc(F)cc2F)C(=O)c2cc(COc3ccc(Cl)cn3)nn21`, the outcome in experiment [6] was Active. Moreover, the IC50 in experiment [2] stood at 280 nM. In addition, the figures for the Activity in experiment [3] and in experiment [5] were 1.34% and 70.8%, respectively. The concentration for a half-maximal effect (EC50) in experiment [4] is 2580 nM.

As for `COc1ccccc1OCc1cc2n(n1)[C@H](C)CN(c1ccc(F)cc1)C2=O`, in experiment [6], the outcome was Active. The half-inhibitory concentration (IC50) in experiment [2] is 2540 nM. The Activity in experiment [3] turned out to be 2.32%; in experiment [5], 63.7%. In addition, the EC50 in experiment [4] was more than 10000 nM.

For `C[C@@H]1CN(c2cc(F)cc(F)c2)C(=O)c2cc(COc3ccc(Cl)cn3)nn21`, in experiment [6], the outcome was Active. Moreover, the IC50 in experiment [2] worked out at 420 nM. The Activity in experiment [3] worked out at 2.18%; in experiment [5], 33.1%. Also, in experiment [4], the concentration giving a half-maximal response (EC50) was more than 10000 nM.

As for `C[C@@H]1CN(c2ccc(F)cc2)C(=O)c2cc(COc3cccc(Cl)c3)nn21`, the outcome in experiment [1] was Active. Besides, in experiment [2], the IC50 turned out to be 1620 nM. The Activity in experiment [3] amounted to 1.96%; in experiment [5] it was 32.8%. In addition, the concentration giving a half-maximal response (EC50) in experiment [4] is more than 10000 nM.

For `C[C@@H]1CN(c2cccnc2)C(=O)c2cc(COc3ccc(F)cn3)nn21`, the outcome in experiment [1] was Active. The half-inhibitory concentration (IC50) in experiment [2] is 436 nM. Further, the Activity in experiment [3] was 0.64%; in experiment [5], 46.3%. For the same compound, the EC50 in experiment [4] is more than 10000 nM.

Turning to `Cc1cccc(N2C[C@@H](C)n3nc(COc4ccc(Cl)cn4)cc3C2=O)c1`, the outcome in experiment [6] was Active. For the same compound, the concentration for half-maximal inhibition (IC50) in experiment [2] amounted to 392 nM. The Activity in experiment [3] is 1.71%; in experiment [5] it was 69.9%. The EC50 in experiment [4] was found to be 3600 nM.

Regarding `C[C@@H]1CN(c2ccc(F)cc2)C(=O)c2cc(COc3ccccc3)nn21`, the result in experiment [6] was Active. The 50% inhibitory concentration (IC50) in experiment [2] is 267 nM. Moreover, the Activity in experiment [3] amounted to 2.21%; in experiment [5] it was 87.7%. Further, the 50% effective concentration (EC50) in experiment [4] came out at 46 nM.

In the case of `COc1cccc(OCc2cc3n(n2)[C@H](C)CN(c2ccc(F)cc2)C3=O)c1`, the result in experiment [6] was Active. Besides, in experiment [2], the IC50 is 1290 nM. Moreover, the figures for the Activity in experiment [3] and in experiment [5] were 1.78% and 32.4%, respectively. Further, the EC50 in experiment [4] was found to be 1840 nM.

With `C[C@@H]1CN(c2cccc(Cl)c2)C(=O)c2cc(COc3ccc(Cl)cn3)nn21`, in experiment [6], the outcome was Active. Further, the IC50 in experiment [2] worked out at 558 nM. Besides, the Activity worked out at 1.63% in experiment [3] and 65.8% in experiment [5]. In addition, the EC50 in experiment [4] stood at 2870 nM.

As for `C[C@@H]1CN(c2ccc(F)nc2)C(=O)c2cc(COc3ccc(Cl)cn3)nn21`, the outcome in experiment [6] was Active. Further, in experiment [2], the IC50 amounted to 408 nM. In addition, the figures for the Activity in experiment [3] and in experiment [5] were 1.45% and 30.6%, respectively. The 50% effective concentration (EC50) in experiment [4] was more than 10000 nM.

For `C[C@@H]1CN(c2ccc(Cl)cc2)C(=O)c2cc(COc3ccc(Cl)cn3)nn21`, in experiment [6], the result was Active. The IC50 in experiment [2] turned out to be 1230 nM. In addition, the Activity amounted to 0.94% in experiment [3] and 51.2% in experiment [5]. For the same compound, the EC50 in experiment [4] is 3310 nM.

As to `COc1ccc(N2C[C@@H](C)n3nc(COc4ccc(F)cn4)cc3C2=O)cc1`, in experiment [6], the outcome was Active. For the same compound, in experiment [2], the half-inhibitory concentration (IC50) turned out to be 320 nM. The Activity turned out to be 1.23% in experiment [3] and 32.3% in experiment [5]. For the same compound, the EC50 in experiment [4] was found to be 1380 nM.

In the case of `C[C@@H]1CN(c2ccc(F)cc2)C(=O)c2cc(COc3ccc(F)cc3F)nn21`, the result in experiment [6] was Active. Also, in experiment [2], the IC50 is 417 nM. Also, the values for the Activity in experiment [3] and in experiment [5] were 1.7% and 82.3%, respectively. Further, the half-maximal effective concentration (EC50) in experiment [4] is 307 nM.

Consider `C[C@@H]1CN(c2ccccc2C#N)C(=O)c2cc(COc3ccc(Cl)cn3)nn21`, for which the result in experiment [6] was Active. Besides, in experiment [2], the IC50 was 429 nM. Also, the Activity in experiment [3] stood at 1.64%; in experiment [5], 38.1%. In experiment [4], the 50% effective concentration (EC50) was determined as 4970 nM.

For the compound `C[C@@H]1CN(c2ccc(F)cn2)C(=O)c2cc(COc3ccc(Cl)cn3)nn21`, the outcome in experiment [6] was Active. Moreover, the IC50 in experiment [2] was 260 nM. For the same compound, the figures for the Activity in experiment [3] and in experiment [5] were 2.44% and 47.9%, respectively. Besides, in experiment [4], the EC50 was more than 10000 nM.

For `Cc1ccccc1OCc1cc2n(n1)[C@H](C)CN(c1ccc(F)cc1)C2=O`, the outcome in experiment [6] was Active. Moreover, the IC50 in experiment [2] came to 721 nM. The Activity is 1.56% in experiment [3] and 83.7% in experiment [5]. Besides, the concentration giving a half-maximal response (EC50) in experiment [4] was determined as 1500 nM.

The values are drawn from ChEMBL document CHEMBL3616441, “Discovery of a Selective and CNS Penetrant Negative Allosteric Modulator of Metabotropic Glutamate Receptor Subtype 3 with Antidepressant and Anxiolytic Activity in Rodents” (J Med Chem, 2015).
